Experimental data: PMC9675722 (Cell chemical biology, 2022)
Like-named read-outs stand apart in the source and are kept apart here.

Tests used:
[1] = system: IL-6 stimulated MM.1S cells; assay: IL-6-induced MM.1S proliferation; assay type: cell-based, Human; conditions: 500 nM and 1 μM, 5 nM IL-6, 3d
Outline: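 MM.1S cells at 10,000 cells/well were pre-treated for 5 h with test compound at 500 nM or 1 μM. Recombinant human IL-6 (5 nM) was then added. After 72 h, proliferation was read by CellTiter-Glo. Data are mean with standard deviation of three biological replicates.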

MOLT4 cells [2] = assay: CellTiter-Glo proliferation assay, MOLT4; assay type: cell-based, Human; conditions: for EC50: read-out: anti-proliferative EC50
SNU-449 cells = assay: CellTiter-Glo proliferation assay, SNU-449; assay type: cell-based, Human; conditions: for EC50: Homo sapiens, SNU-449, 72 h, read-out: anti-proliferative EC50
BT-474 cells = assay: CellTiter-Glo proliferation assay, BT-474; assay type: cell-based, Human; conditions: for EC50: Homo sapiens, BT-474, 72 h, read-out: anti-proliferative EC50
ERK5 [3] = molecular target: T1, ERK5 (Homo sapiens, UniProt Q13164); assay: KdELECT biochemical binding assay; conditions: for binding affinity for ERK5 (in words): Table S1
T1 sequence (Q13164 whole entry): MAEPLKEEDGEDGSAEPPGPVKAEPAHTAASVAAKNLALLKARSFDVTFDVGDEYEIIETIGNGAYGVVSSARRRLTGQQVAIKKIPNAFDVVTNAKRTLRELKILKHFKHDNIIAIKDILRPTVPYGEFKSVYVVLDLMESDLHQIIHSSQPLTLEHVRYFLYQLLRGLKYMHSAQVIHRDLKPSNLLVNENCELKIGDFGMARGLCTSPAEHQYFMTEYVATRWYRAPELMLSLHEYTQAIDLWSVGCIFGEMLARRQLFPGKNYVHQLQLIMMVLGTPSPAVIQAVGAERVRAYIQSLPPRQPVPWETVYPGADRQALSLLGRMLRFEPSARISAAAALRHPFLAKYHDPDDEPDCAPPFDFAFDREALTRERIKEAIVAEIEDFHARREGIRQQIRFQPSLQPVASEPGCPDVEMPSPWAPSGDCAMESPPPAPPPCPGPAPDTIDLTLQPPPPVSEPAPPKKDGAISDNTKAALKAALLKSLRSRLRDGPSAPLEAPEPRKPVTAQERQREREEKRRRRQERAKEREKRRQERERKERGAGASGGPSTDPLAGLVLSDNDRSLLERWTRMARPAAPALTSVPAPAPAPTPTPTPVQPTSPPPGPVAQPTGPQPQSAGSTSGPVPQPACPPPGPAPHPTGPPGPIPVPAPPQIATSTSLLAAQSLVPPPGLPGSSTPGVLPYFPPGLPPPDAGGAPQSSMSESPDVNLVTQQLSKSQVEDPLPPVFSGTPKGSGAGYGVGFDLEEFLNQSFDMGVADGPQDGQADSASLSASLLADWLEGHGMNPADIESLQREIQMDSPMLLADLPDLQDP
Outline: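 Binding constants to ERK5 were determined in an outsourced KdELECT kinase binding assay from an 11-point dose–response curve.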

IL-6 secretion = assay: IL-6 ELISA, LPS-stimulated HUVECs; assay type: cell-based, Human; conditions: LPS 10 μg/mL 6 hours
Outline: (§1)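 HUVECs were seeded at 30,000–60,000 cells/well and pre-treated with test compound for 5 or 24 h. They were then stimulated with E. coli O111:B4 LPS at 10 μg/mL for 6 h. Secreted IL-6 or IL-8 in the supernatant was quantified by sandwich ELISA kits per the manufacturer. Statistics used two-way ANOVA with Bonferroni correction.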

IL-8 secretion = assay: IL-8 ELISA, LPS-stimulated HUVECs; assay type: cell-based, Human; conditions: LPS 10 μg/mL 6 hours
Outline: as §1

BRD4 = BRD4 (Homo sapiens, UniProt O60885); assay: BRD4 immunoblot in MOLT4 cells; assay type: cell-based; conditions: 5 hours
Outline: (§2)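 MOLT4 cells (RPMI, 10% heat-inactivated FBS, pen-strep, 37 °C, 5% CO2) were exposed to test compound at a range of concentrations for 5 h. Lysis was in M-PER with protease and phosphatase inhibitors, and lysates were BCA-normalised. Samples were run on 4–12% Bis-Tris gels and blotted to nitrocellulose. ERK5, BRD4, AURKA and actin antibodies were applied overnight at 4 °C. Detection was by IRDye secondaries. Blots are representative of 2–3 biological replicates.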

AURKA = molecular target: T2, AURKA (Homo sapiens, UniProt O14965); assay: AURKA immunoblot in MOLT4 cells; assay type: cell-based; conditions: 5 hours
T2 sequence (O14965 1-403): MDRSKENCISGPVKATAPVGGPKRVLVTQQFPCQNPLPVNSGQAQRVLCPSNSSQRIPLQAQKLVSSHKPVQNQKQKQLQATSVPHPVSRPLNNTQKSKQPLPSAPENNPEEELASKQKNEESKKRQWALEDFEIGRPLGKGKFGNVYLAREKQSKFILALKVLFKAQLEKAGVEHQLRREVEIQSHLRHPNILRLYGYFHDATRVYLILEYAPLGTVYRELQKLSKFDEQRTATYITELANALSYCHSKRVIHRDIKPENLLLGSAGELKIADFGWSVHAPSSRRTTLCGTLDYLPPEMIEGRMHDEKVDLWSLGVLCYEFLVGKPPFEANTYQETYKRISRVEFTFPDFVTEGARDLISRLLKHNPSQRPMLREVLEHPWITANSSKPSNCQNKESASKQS
Outline: as §2

ERK5 [4] = molecular target: T1, ERK5; assay: ERK5 degradation in MOLT4 cells; assay type: cell-based; conditions: for DC50: read-out: DC50 of ERK5 degradation, 5-hour treatment
MOLT4 cells [5] = assay: global quantitative TMT MS proteomics in MOLT4 cells; assay type: cell-based, Human; conditions: MOLT4, 250 nM, 5 hours
Outline: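 MOLT4 cells were treated for 5 h with test compound (250 nM, or 100 nM for one degrader) or DMSO (biological triplicate), then harvested by centrifugation. TMT-labelled tryptic peptides were analysed by LC-MS3 on an Orbitrap Fusion Lumos using a 190 min 6–27% acetonitrile gradient. Spectra were searched against Swissprot human. Proteins with ≥2 unique peptides were kept, and abundance relative to DMSO was computed by limma.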

panel of 468 kinases = assay: scanMAX KINOMEscan selectivity panel; assay type: binding; conditions: 1 μM
ERK5 [6] = conditions: read-out: reported IC50 for ERK5; ref Wang et al., 2018; cited from earlier work
[7] = system: BRD4 and other members of the BET family proteins; conditions: ref Wang et al., 2018; cited from earlier work

| SMILES | EC50 (MOLT4 cells [2]; Homo sapiens, MOLT-4, 72 h) [nM] | EC50 (SNU-449 cells) [nM] | EC50 (BT-474 cells) [nM] | IL-6 secretion upon LPS stimulation (IL-6 secretion; 5-hour pre-treatment) | IL-6 secretion upon LPS stimulation (IL-6 secretion; 24-hour pre-treatment) | IL-8 secretion upon LPS stimulation (IL-8 secretion; 5-hour pre-treatment) | IL-8 secretion upon LPS stimulation (IL-8 secretion; 24-hour pre-treatment) | binding affinity for ERK5 (in words) (ERK5 [3]) | also measured |
| --- | --- | --- | --- | --- | --- | --- | --- | --- | --- |
| CCOc1cc(C(=O)N2CCC(N3CCN(C)CC3)CC2)ccc1Nc1ncc2c(n1)N(S(C)(=O)=O)c1ccccc1C(=O)N2C [AX15836, reference compound] | > 10000 | > 20000 | > 20000 | – | – | – | – | – | effect on IL-6-induced proliferation [1]: no effect |
| CN1CCN(c2cnc3c(C4CCN(C(=O)c5ccc(OC(F)(F)F)cc5N)CC4)ncnc3c2)CC1 [BAY-885] | > 10000 | > 20000 | > 20000 | no effect | no effect | no effect | no effect | – | Kd (ERK5 [3]): 1 nM; effect on IL-6-induced proliferation [1]: no effect |
| Cc1ncsc1-c1ccc([C@H](C)NC(=O)[C@@H]2C[C@@H](O)CN2C(=O)[C@@H](NC(=O)CCCCCN2CCN(C(=O)c3ccc(Nc4ncc5c(n4)N(C4CCCC4)c4ccccc4C(=O)N5C)cc3)CC2)C(C)(C)C)cc1 [INY-05-091, (2S,4R)-1-((S)-2-(6-(4-(4-((11-cyclopentyl-5-methyl-6-oxo-6,11-dihydro-5H-benzo[e]pyrimido[5,4-b][1,4]diazepin-2-yl)amino)benzoyl)piperazin-1-yl)hexanamido)-3,3-dimethylbutanoyl)-4-hydroxy-N-((S)-1-(4-(4-methylthiazol-5-yl)phenyl)ethyl)pyrrolidine-2-carboxamide] | – | – | – | – | – | – | – | high binding affinities | BRD4 protein levels (BRD4): potent BRD4 degradation; AURKA protein levels (AURKA): validated through immunoblot analysis; anti-proliferative activity (in words) (MOLT4 cells [2]; MOLT4, 3 days): potent anti-proliferative activities; DC50 (ERK5 [4]): 167 nM; AURKA protein abundance, proteomics (MOLT4 cells [5]): induced downregulation; BRD3 and BRD4 protein abundance, proteomics (MOLT4 cells [5]): additional downregulated targets; ERK5 (MAPK7) protein abundance, proteomics (MOLT4 cells [5]): potent downregulation |
| CCC(C)N1c2ccccc2C(=O)N(C)c2cnc(Nc3ccc(C(=O)N4CCN(CCCCCC(=O)N[C@H](C(=O)N5C[C@H](O)C[C@H]5C(=O)N[C@@H](C)c5ccc(-c6scnc6C)cc5)C(C)(C)C)CC4)cc3)nc21 (stereo partly drawn) [INY-05-128, (2S,4R)-1-((2S)-2-(6-(4-(4-((11-(sec-butyl)-5-methyl-6-oxo-6,11-dihydro-5H-benzo[e]pyrimido[5,4-b][1,4]diazepin-2-yl)amino)benzoyl)piperazin-1-yl)hexanamido)-3,3-dimethylbutanoyl)-4-hydroxy-N-((S)-1-(4-(4-methylthiazol-5-yl)phenyl)ethyl)pyrrolidine-2-carboxamide] | 1100 | – | – | – | – | – | – | high binding affinities | BRD4 protein levels (BRD4): no effect; AURKA protein levels (AURKA): validated through immunoblot analysis; DC50 (ERK5 [4]): 281 nM; AURKA protein abundance, proteomics (MOLT4 cells [5]): induced downregulation; ERK5 (MAPK7) protein abundance, proteomics (MOLT4 cells [5]): potent downregulation |
| CN1CCN(c2ccc3c(C4CCN(C(=O)c5ccc(OC(F)(F)F)cc5N)CC4)ncnc3c2)CC1 [INY-06-086, (2-amino-4-(trifluoromethoxy)phenyl)(4-(7-(4-methylpiperazin-1-yl)quinazolin-4-yl)piperidin-1-yl)methanone] | – | > 20000 | > 20000 | – | – | – | – | high binding affinity | biochemical selectivity profile across the kinome (panel of 468 kinases; 468 kinases): similarly selective for ERK5 as BAY-885 |
| Cc1ncsc1-c1ccc([C@H](C)NC(=O)[C@H]2C[C@H](O)CN2C(=O)[C@@H](NC(=O)CCCCCN2CCN(c3ccc4c(C5CCN(C(=O)c6ccc(OC(F)(F)F)cc6N)CC5)ncnc4c3)CC2)C(C)(C)C)cc1 [INY-06-089, (2R,4S)-1-((S)-2-(6-(4-(4-(1-(2-amino-4-(trifluoromethoxy)benzoyl)piperidin-4-yl)quinazolin-7-yl)piperazin-1-yl)hexanamido)-3,3-dimethylbutanoyl)-4-hydroxy-N-((S)-1-(4-(4-methylthiazol-5-yl)phenyl)ethyl)pyrrolidine-2-carboxamide] | – | > 20000 | > 20000 | no effect | – | no effect | – | – | potential off-target kinases (panel of 468 kinases): also inhibits the same kinases; ERK5 downregulation (ERK5 [4]; 5 hours, concentrations up to 5 μM): unable to induce ERK5 downregulation |
| CCC(C)N1c2ccccc2C(=O)N(C)c2cnc(Nc3ccc(C(=O)N4CCC(N5CCN(C)CC5)CC4)cc3OC)nc21 (centres unmarked) [JWG-071] | – | – | – | – | – | – | – | – | IC50 (ERK5 [6]): 88 nM; EC50 (MOLT4 cells [2]; MOLT4, 3 days): 2400 nM; binding to off-target BET family proteins [7]: significantly reduced affinity |
| CCOc1cc(N2CCC(O)CC2)ccc1Nc1ncc2c(n1)N(C)c1ccccc1C(=O)N2C [XMD8-92] | – | – | – | reduced | significantly reduced | reduced | significantly reduced | – | – |
| CCOc1cc(C(=O)N2CCC(N3CCN(C)CC3)CC2)ccc1Nc1ncc2c(n1)N(C1CCCC1)c1ccccc1C(=O)N2C [XMD17-109] | – | – | – | reduced | significantly reduced | reduced | significantly reduced | – | anti-proliferative activity (in words) (MOLT4 cells [2]; MOLT4, 3 days): potent anti-proliferative activities; anti-proliferative effect (in words) (SNU-449 cells; SNU-449, 3d treatment): the only compound to display anti-proliferative effects; anti-proliferative effect (in words) (BT-474 cells; BT-474, 3d treatment): the only compound to display anti-proliferative effects; binding to off-target BET family proteins [7]: binds to and inhibits BRD4 and other members of the BET family proteins |
